Experimental data reported in ChEMBL document CHEMBL1134569, “Synthesis and in vitro and in vivo antimalarial activity of new 4-anilinoquinolines” (J Med Chem, 2001).

How the values were obtained:
[1] = Cytotoxicity upon MPMs (mouse peritoneal macrophages) at 2 uM concentration; NT=No toxicity
Outline: (§1)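 Mouse peritoneal macrophages harvested 48 h after potato-starch stimulation and seeded at 30000 cells/well. After 24 h, washed and exposed to 2-fold drug dilutions in RPMI + 5% FCS (final DMSO below 0.5%) at 37 °C, 5% CO₂, for 7 days. Toxicity scored microscopically as toxic or not versus untreated controls.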

[2] = Cytotoxicity upon MPMs (mouse peritoneal macrophages) at 3.1 uM concentration; NT= No toxicity.; outline: as §1
[3] = Cytotoxicity upon MRC-5 cells (diploid embryonic lung cell line) at 12.5 uM concentration; assay type: cell-based, MRC5; details: human
Outline: (§2)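 MRC-5 human diploid embryonic lung cells seeded at 5000/well, washed after 24 h, then given 2-fold drug dilutions in RPMI + 5% FCS (final DMSO below 0.5%). Incubated at 37 °C, 5% CO₂, for 7 days. MTT read-out at 540 nm, scored as percent absorbance reduction versus untreated controls.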

[4] = Cytotoxicity upon MRC-5 cells (diploid embryonic lung cell line) at 25 uM concentration; assay type: cell-based, MRC5; details: human; outline: as §2
[5] = Cytotoxicity upon MRC-5 cells (diploid embryonic lung cell line) at 3.1 uM concentration; assay type: cell-based, MRC5; details: human; outline: as §2
[6] = Cytotoxicity upon MRC-5 cells (diploid embryonic lung cell line) at 32 uM concentration; assay type: cell-based, MRC5; details: human; outline: as §2
[7] = Cytotoxicity upon MRC-5 cells (diploid embryonic lung cell line) at 6.3 uM concentration; assay type: cell-based, MRC5; details: human; outline: as §2
[8] = Cytotoxicity upon MRC-5 cells (diploid embryonic lung cell line) at 8 uM concentration; assay type: cell-based, MRC5; details: human; outline: as §2
[9] = Cytotoxicity upon MPMs (mouse peritoneal macrophages) at 12.5 uM concentration; Toxic Compound; outline: as §1
[10] = Cytotoxicity upon MPMs (mouse peritoneal macrophages) at 32 uM concentration; Toxic Compound.; outline: as §1
[11] = Cytotoxicity upon MPMs (mouse peritoneal macrophages) at 6.3 uM concentration; Toxic Compound; outline: as §1
[12] = Cytotoxicity upon MRC-5 cells (diploid embryonic lung cell line) at 1 uM concentration; assay type: cell-based, MRC5; details: human; outline: as §2
Plasmodium falciparum [13] = assay: Inhibitory activity against chloroquine-resistant Plasmodium falciparum K1; assay type: functional, organism-based
Plasmodium falciparum [14] = assay: Inhibitory activity against chloroquine-resistant Plasmodium falciparum FcB1R; assay type: functional, organism-based; details: Plasmodium falciparum
Plasmodium falciparum [15] = assay: Inhibitory activity against chloroquine-sensitive Plasmodium falciparum THAI
[16] = Cytotoxicity upon MPMs (mouse peritoneal macrophages) at 2 uM; outline: as §1
[17] = Cytotoxicity upon MRC-5 cells (diploid embryonic lung cell line) at 25 uM conc.; assay type: cell-based, MRC5; details: human; outline: as §2
[18] = Cytotoxicity upon MRC-5 cells (diploid embryonic lung cell line) at 6.3 uM; assay type: cell-based, MRC5; details: human; outline: as §2
[19] = Cytotoxicity upon MPMs (mouse peritoneal macrophages) at 12.5 uM conc.; Toxic; outline: as §1
[20] = Cytotoxicity upon MPMs (mouse peritoneal macrophages) at 6.3 uM conc.; Toxic; outline: as §1
[21] = Cytotoxicity upon MRC-5 cells (diploid embryonic lung cell line) at 1.6 uM conc.; assay type: cell-based, MRC5; details: human; outline: as §2
[22] = Cytotoxicity upon MPMs (mouse peritoneal macrophages) at 12.5 uM conc.;NT=No Toxicity; outline: as §1
[23] = Cytotoxicity upon MPMs (mouse peritoneal macrophages) at 6.3 uM; outline: as §1
Mus musculus [24] = assay: Antimalarial activity on Plasmodium berghei in mice (Mus musculus) dosed at 40 mg/kg at day 4; assay type: functional
Outline: (§3)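 Female Swiss CD-1 mice (4 weeks, 20-25 g), three per group, infected ip with about 10⁷ P. berghei ANKA 65 parasitized erythrocytes from an infected donor. Dosed orally at 40 mg/kg in 100% DMSO at infection, then ip for the following 4 days. Parasitaemia reduction and mean survival time compared with three DMSO-dosed infected controls.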

Mus musculus [25] = assay: Change in the mean survival time of the treated mice infected with Plasmodium berghei, dosed at 40 mg/kg; assay type: functional
Outline: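 P. berghei ANKA 65 in 4-week-old female Swiss CD-1 mice (20-25 g), infected ip with about 10⁷ parasitized erythrocytes; 40 mg/kg given orally at infection (formulated in 100% DMSO), then ip over the following 4 days; three mice per group; mean survival time of treated mice compared with three infected DMSO-dosed controls.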

[26] = Cytotoxicity upon MRC-5 cells (diploid embryonic lung cell line) at 12.5 uM; assay type: cell-based, MRC5; details: human; outline: as §2
[27] = Cytotoxicity upon MRC-5 cells (diploid embryonic lung cell line) at 3.1 uM; assay type: cell-based, MRC5; details: human; outline: as §2
[28] = Cytotoxicity upon MRC-5 cells (diploid embryonic lung cell line) at 1 uM; assay type: cell-based, MRC5; details: human; outline: as §2
[29] = Cytotoxicity upon MRC-5 cells (diploid embryonic lung cell line) at 32 uM; assay type: cell-based, MRC5; details: human; outline: as §2
[30] = Cytotoxicity upon MRC-5 cells (diploid embryonic lung cell line) at 8 uM; assay type: cell-based, MRC5; details: human; outline: as §2
[31] = Cytotoxicity upon MPMs (mouse peritoneal macrophages) at 8 uM conc.;NT=No Toxicity; outline: as §1
[32] = Cytotoxicity upon MPMs (mouse peritoneal macrophages) at 32 uM; outline: as §1
[33] = Cytotoxicity upon MPMs (mouse peritoneal macrophages) at 3.1 uM conc.;NT=No Toxicity; outline: as §1
Mus musculus [34] = assay: Antimalarial activity on Plasmodium berghei in mice (Mus musculus) dosed at 40 mg/kg at day 7; assay type: functional; outline: as §3
[35] = Cytotoxicity upon MPMs (mouse peritoneal macrophages) at 2 uM concentration; No toxicity; outline: as §1
[36] = Cytotoxicity upon MPMs (mouse peritoneal macrophages) at 3.1 uM concentration; No toxicity; outline: as §1
[37] = Cytotoxicity upon MPMs (mouse peritoneal macrophages) at 32 uM concentration; No toxicity; outline: as §1
[38] = Cytotoxicity upon MPMs (mouse peritoneal macrophages) at 6.3 uM concentration; No toxicity; outline: as §1
[39] = Cytotoxicity upon MPMs (mouse peritoneal macrophages) at 8 uM concentration; No toxicity; outline: as §1
[40] = Cytotoxicity upon MPMs (mouse peritoneal macrophages) at 12.5 uM concentration; No toxicity; outline: as §1
[41] = Cytotoxicity upon MRC-5 cells (diploid embryonic lung cell line) at 1.6 uM concentration; assay type: cell-based, MRC5; details: human; outline: as §2

| SMILES | IC50 (Plasmodium falciparum [13]) | IC50 (Plasmodium falciparum [14]) | IC50 (Plasmodium falciparum [15]) | NT [16] | cytotoxicity at 25 µM [17] | cytotoxicity at 6.3 µM [18] | Cytotoxicity [19] | Cytotoxicity [20] | cytotoxicity at 1.6 µM [21] | NT [23] | Reduction in parasitemia (Mus musculus [24]) | Excess MST (Mus musculus [25]) | further results |
| --- | --- | --- | --- | --- | --- | --- | --- | --- | --- | --- | --- | --- | --- |
| CCN(CC)Cc1cc(Nc2ccnc3cc(Cl)ccc23)ccc1O.Cl | 14.5 nM | 7.4 nM | 7.3 nM | – | – | – | – | – | – | – | – | – | NT [1]: No toxicity; NT [2]: No toxicity; cytotoxicity at 12.5 µM [3]: 0%; cytotoxicity at 25 µM [4]: 91%; cytotoxicity at 3.1 µM [5]: 0%; cytotoxicity at 32 µM [6]: 91%; cytotoxicity at 6.3 µM [7]: 0%; cytotoxicity at 8 µM [8]: 0%; Cytotoxicity [9]: Toxic; Cytotoxicity [10]: Toxic; Cytotoxicity [11]: Toxic; cytotoxicity at 1 µM [12]: 0% |
| O=C(CN1CCCCC1)Nc1cc(COC(=O)CCCCCCCN2CCCCC2)cc(Nc2ccnc3cc(Cl)ccc23)c1 | – | 165 nM | – | Cytotoxicity upon MPMs at 2 uM | 83% | 84% | Toxic | Toxic | 0% | – | – | – | – |
| O=C(CN1CCCCC1)Nc1cc(COC(=O)CCCCN2CCCCC2)cc(Nc2ccnc3cc(Cl)ccc23)c1 | 19.1 nM | 15.5 nM | 17.3 nM | Cytotoxicity upon MPMs at 2 uM | 92% | 90% | – | – | 0% | Cytotoxicity upon MPMs at 2 uM | 99.99% | 0% | NT [22]: Cytotoxicity upon MPMs at 2 uM |
| O=C(CN1CCCCC1)Nc1cc(COC(=O)c2ccnc3ccccc23)cc(Nc2ccnc3cc(Cl)ccc23)c1 | – | 25.6 nM | – | Cytotoxicity upon MPMs at 2 uM | 100% | 100% | Toxic | Toxic | 62% | – | – | – | – |
| CC1CCN(CC(=O)Nc2cc(CO)cc(Nc3ccnc4cc(Cl)ccc34)c2)CC1 | – | 77.7 nM | – | – | – | 0% | Toxic | Toxic | – | – | – | – | cytotoxicity at 12.5 µM [26]: 100%; cytotoxicity at 3.1 µM [27]: 0% |
| O=C(CN1CCCCC1)Nc1cc(CN2CCOCC2)cc(Nc2ccnc3cc(Cl)ccc23)c1 | 12.4 nM | 9.5 nM | 12.8 nM | Cytotoxicity upon MPMs at 2 uM | – | – | – | – | – | – | 100% | – | cytotoxicity at 1 µM [28]: 0%; cytotoxicity at 32 µM [29]: 100%; cytotoxicity at 8 µM [30]: 0%; NT [31]: Cytotoxicity upon MPMs at 2 uM; Cytotoxicity [32]: Cytotoxicity upon MPMs at 32 uM |
| O=C(CN1CCCCC1)Nc1cc(COC(=O)CCCCN2CCOCC2)cc(Nc2ccnc3cc(Cl)ccc23)c1 | 22.5 nM | 14.1 nM | 15.2 nM | Cytotoxicity upon MPMs at 2 uM | 0% | 0% | – | – | 0% | Cytotoxicity upon MPMs at 2 uM | 97.9% | 100% | NT [22]: Cytotoxicity upon MPMs at 2 uM |
| O=C(CN1CCCCC1)Nc1cc(CO)cc(Nc2ccnc3cc(Cl)ccc23)c1 | 152 nM | 44.5 nM | 89.6 nM | – | 98% | 0% | Toxic | – | 0% | Cytotoxicity upon MPMs at 6.3 uM | – | 110% | NT [33]: Cytotoxicity upon MPMs at 6.3 uM; cytotoxicity at 12.5 µM [26]: 0%; cytotoxicity at 1 µM [28]: 0%; cytotoxicity at 3.1 µM [27]: 0%; cytotoxicity at 32 µM [29]: 99%; cytotoxicity at 8 µM [30]: 0%; Reduction in parasitemia (Mus musculus [34]): 60% |
| CCN(CC)CCCC(C)Nc1ccnc2cc(Cl)ccc12 (configuration not stated) [CHLOROQUINE] | – | – | – | – | – | – | – | – | – | – | – | – | NA [35]: Not Active; NA [36]: Not Active; NA [37]: Not Active; NA [38]: Not Active; NA [39]: Not Active; cytotoxicity at 12.5 µM [3]: 0%; cytotoxicity at 25 µM [4]: 0%; cytotoxicity at 3.1 µM [5]: 0%; cytotoxicity at 32 µM [6]: 0%; cytotoxicity at 6.3 µM [7]: 0%; cytotoxicity at 8 µM [8]: 0%; NA [40]: Not Active; cytotoxicity at 1 µM [12]: 0%; cytotoxicity at 1.6 µM [41]: 0% |
